Experimental findings from ChEMBL document CHEMBL2380248, “Matrix metalloproteinase inhibitors based on the 3-mercaptopyrrolidine core” (J Med Chem, 2013) are described below.

One series has as its target T1, Matrilysin (Homo sapiens, UniProt P09237).
T1 sequence (P09237 whole entry): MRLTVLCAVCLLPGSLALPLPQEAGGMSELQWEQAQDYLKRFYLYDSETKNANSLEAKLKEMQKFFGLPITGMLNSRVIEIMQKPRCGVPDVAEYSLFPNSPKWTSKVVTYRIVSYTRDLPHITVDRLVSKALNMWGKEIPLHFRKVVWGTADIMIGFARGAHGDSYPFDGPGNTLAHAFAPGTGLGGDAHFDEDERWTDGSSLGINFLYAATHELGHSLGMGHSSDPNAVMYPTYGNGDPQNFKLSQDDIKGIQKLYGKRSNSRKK
Nature of the series: Inhibition of MMP-7 (unknown origin) using Mca-PLGLDpa-AR-NH2 as substrate preincubated for 30 mins by fluorescence assay. To be noted: read-out: Ki(app). The procedure, abridged: (§1)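 Fluorogenic assay at 25°C in 50 mM HEPES pH 7.5, 10 mM CaCl2, 200 mM NaCl, 0.01% Brij-35, 5 μM TCEP. Inhibitor in DMSO preincubated 30 min with enzyme (0.2–7 nM), then started with Mca-PLGLDpa-AR-NH2 (4 μL of […] in 50% DMSO); product release followed at λex 328/λem 393 nm.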

The target in a further series is Collagenase 3 (Homo sapiens, UniProt P45452). The experiment in a line: Inhibition of MMP-13 (unknown origin) using Mca-PLGLDpa-AR-NH2 as substrate preincubated for 30 mins by fluorescence assay. To be noted: read-out: Ki(app). The procedure, abridged:
as §1

In series [1] the target is T2, Matrix metalloproteinase-9 (Homo sapiens, UniProt P14780). The experiment in a line: Inhibition of MMP-9 (unknown origin) using Mca-PLGLDpa-AR-NH2 as substrate preincubated for 30 mins by fluorescence assay. Conditions: read-out: Ki(app). The procedure, abridged: as §1
T2 sequence (P14780 whole entry): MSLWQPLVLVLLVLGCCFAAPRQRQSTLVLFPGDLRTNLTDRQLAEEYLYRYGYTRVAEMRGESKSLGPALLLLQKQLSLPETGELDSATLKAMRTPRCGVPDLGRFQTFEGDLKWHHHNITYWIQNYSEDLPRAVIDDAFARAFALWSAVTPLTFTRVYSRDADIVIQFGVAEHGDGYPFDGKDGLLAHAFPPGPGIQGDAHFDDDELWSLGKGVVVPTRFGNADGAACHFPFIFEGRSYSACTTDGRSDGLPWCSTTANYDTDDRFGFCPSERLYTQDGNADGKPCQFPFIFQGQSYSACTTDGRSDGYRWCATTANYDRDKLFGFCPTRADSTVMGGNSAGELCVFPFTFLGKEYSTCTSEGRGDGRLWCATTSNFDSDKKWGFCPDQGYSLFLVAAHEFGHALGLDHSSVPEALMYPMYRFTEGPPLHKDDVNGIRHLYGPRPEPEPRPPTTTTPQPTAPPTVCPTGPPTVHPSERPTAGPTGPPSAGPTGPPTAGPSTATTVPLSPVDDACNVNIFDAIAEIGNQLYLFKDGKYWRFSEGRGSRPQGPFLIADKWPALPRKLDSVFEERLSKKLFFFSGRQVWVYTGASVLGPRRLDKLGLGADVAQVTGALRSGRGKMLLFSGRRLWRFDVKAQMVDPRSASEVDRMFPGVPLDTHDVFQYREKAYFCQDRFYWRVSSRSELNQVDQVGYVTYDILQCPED
Series [2] has as its target 72 kDa type IV collagenase (Homo sapiens, UniProt P08253). The experiment in a line: Inhibition of MMP-2 (unknown origin) using Mca-PLGLDpa-AR-NH2 as substrate preincubated for 30 mins by fluorescence assay. To be noted: read-out: Ki(app). An outline of the steps:
as §1

Series [3] addresses Matrix metalloproteinase-14 (Homo sapiens, UniProt P50281). The experiment in a line: Inhibition of MMP-14 (unknown origin) using Mca-PLGLDpa-AR-NH2 as substrate preincubated for 30 mins by fluorescence assay. To be noted: read-out: Ki(app). An outline of the steps:
as §1

The target of a further series is T3, Interstitial collagenase (Homo sapiens, UniProt P03956).
T3 sequence (P03956 whole entry): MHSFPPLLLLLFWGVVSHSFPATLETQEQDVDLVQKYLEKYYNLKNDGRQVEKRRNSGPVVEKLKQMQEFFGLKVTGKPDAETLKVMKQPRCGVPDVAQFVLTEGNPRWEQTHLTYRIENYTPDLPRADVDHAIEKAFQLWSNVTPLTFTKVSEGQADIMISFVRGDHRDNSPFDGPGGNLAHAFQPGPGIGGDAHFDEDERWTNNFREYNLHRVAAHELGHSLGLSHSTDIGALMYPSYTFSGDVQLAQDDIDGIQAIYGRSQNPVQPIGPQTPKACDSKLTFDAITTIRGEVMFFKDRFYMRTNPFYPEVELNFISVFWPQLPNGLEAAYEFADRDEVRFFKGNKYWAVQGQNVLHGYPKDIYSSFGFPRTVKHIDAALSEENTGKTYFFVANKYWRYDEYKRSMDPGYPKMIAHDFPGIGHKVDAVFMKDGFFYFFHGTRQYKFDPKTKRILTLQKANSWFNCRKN
The experiment in a line: Inhibition of MMP-1 (unknown origin) using Mca-PLGLDpa-AR-NH2 as substrate preincubated for 30 mins by fluorescence assay. To be noted: read-out: Ki(app). An outline of the steps: as §1

The next series has as its target Stromelysin-1 (Homo sapiens, UniProt P08254). Nature of the series: Inhibition of MMP-3 (unknown origin) using Mca-PLGLDpa-AR-NH2 as substrate preincubated for 30 mins by fluorescence assay. Conditions: read-out: Ki(app). An outline of the steps: as §1
Series [4] can be described thus: Stability of the compound in alpha-modified minimum essential medium at 10000 x IC50 up to 72 hrs in presence of fetal bovine serum. The format is ADME. Conditions: cattle. An outline of the steps: (§2)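 Aliquots then incubated 30 min with MMP-9 (final ~1 nM) in HEPES buffer before substrate addition; relative rates (νi/νo) taken in triplicate and plotted versus time; mean ± SEM.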

The target in series [5] is T2, Matrix metalloproteinase-9. Nature of the series: Inhibition of MMP-9 (unknown origin) at 10000 x IC50 incubated up to 72 hrs prior to enzyme addition measured after 30 mins in presence of 20% fetal bovine serum. The procedure, abridged:
as §2

Series [6] in a line: Cytotoxicity against human MSC assessed as cell killing up to 100 uM after 24 hrs by trypan blue staining-based hemocytometric analysis relative to control. The procedure, abridged: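 Low-passage hMSCs grown in αMEM with L-glutamine, penicillin, streptomycin, 20% FBS at 37°C, 5% CO2; fed every three days to 75% confluency, then given fresh media with inhibitor (log panel 1 μM to 100 μM, constant final DMSO) for 24 h. Cells washed with PBS, trypsinized, pelleted, Trypan Blue counted by hemocytometer; normalized to control, triplicate, mean ± SEM; >20% killing deemed cytotoxic.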

Calls of active or inactive are those of the source. No cut-off for these calls is given here.

Stromelysin-1, sequence (P08254 whole entry): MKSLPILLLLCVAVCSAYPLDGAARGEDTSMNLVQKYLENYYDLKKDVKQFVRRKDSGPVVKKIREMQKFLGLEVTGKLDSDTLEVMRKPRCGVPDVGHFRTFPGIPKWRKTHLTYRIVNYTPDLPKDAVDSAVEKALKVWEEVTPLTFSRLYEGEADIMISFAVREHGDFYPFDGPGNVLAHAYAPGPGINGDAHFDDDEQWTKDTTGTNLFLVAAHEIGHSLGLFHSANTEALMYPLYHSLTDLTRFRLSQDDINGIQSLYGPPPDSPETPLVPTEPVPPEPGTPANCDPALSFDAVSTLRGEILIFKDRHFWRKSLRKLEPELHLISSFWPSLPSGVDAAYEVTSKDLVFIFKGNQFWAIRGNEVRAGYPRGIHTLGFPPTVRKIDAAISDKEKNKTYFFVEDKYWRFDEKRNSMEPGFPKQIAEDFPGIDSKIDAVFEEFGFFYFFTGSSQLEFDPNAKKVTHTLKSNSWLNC
72 kDa type IV collagenase, sequence (P08253 whole entry): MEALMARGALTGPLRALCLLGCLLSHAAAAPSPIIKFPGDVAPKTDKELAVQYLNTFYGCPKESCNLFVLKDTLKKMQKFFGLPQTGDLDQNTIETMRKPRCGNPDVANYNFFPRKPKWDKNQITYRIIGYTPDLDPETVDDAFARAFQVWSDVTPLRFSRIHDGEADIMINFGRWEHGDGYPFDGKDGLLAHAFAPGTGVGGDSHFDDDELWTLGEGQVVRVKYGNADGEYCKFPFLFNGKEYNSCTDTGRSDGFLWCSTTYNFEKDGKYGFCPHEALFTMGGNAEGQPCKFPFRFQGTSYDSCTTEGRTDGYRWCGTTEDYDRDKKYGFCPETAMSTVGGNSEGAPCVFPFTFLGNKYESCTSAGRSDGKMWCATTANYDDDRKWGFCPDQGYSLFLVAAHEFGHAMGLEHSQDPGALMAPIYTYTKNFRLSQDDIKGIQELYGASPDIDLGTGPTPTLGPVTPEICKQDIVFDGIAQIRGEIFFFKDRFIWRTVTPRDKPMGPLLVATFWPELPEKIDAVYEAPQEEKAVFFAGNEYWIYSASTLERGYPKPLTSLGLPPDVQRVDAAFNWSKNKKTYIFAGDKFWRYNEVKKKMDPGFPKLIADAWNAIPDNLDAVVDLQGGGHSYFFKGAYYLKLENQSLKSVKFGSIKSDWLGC

On to `O=S(=O)(N[C@@H]1CCC[C@@H]1S)c1ccc(Oc2ccccc2)cc1` (racemic), for which the Ki was over 20 µM at Matrilysin; 0.2 µM on Collagenase 3; 0.97 µM in [1]; 0.81 µM in series [2]; 0.41 µM in series [3]; over 100 µM at Interstitial collagenase.
With `NCCCCCC(=O)N1C[C@H](NS(=O)(=O)c2ccc(Oc3ccccc3)cc2)[C@@H](O)C1` (racemic), the Ki on Matrilysin is over 100 µM; at Collagenase 3, over 200 µM; in series [1] it was 30 µM; at Stromelysin-1, over 100 µM; in series [2], 7 µM; in series [3], 85 µM. In addition, the Ki at Interstitial collagenase is over 50 µM.
In the case of `Cl.NCCCCCC(=O)N1C[C@H](NS(=O)(=O)c2ccc(Oc3ccccc3)cc2)[C@@H](S)C1` (racemic), the Stability entry in series [4] was “Stable”. Besides, the Ki in [1] is 0.0036 µM; in series [2], 0.0031 µM; in series [3] it was 0.0066 µM; on Interstitial collagenase, over 3 µM. The inhibition result in series [5] is “Active”. Also, the Activity result in series [6] was “<= 20%”.
As for `O=S(=O)(N[C@H]1CCC[C@@H]1S)c1ccc(-c2ccccc2)cc1` (racemic), the Ki on Collagenase 3 stood at 0.23 µM; in [1] it was 0.63 µM; at Stromelysin-1, 10 µM; in [2] it was 0.24 µM; in [3] it was 1.2 µM; at Interstitial collagenase, 10 µM.
For `O=S(=O)(N[C@@H]1CCC[C@H]1S)c1ccc(Oc2ccccc2)cc1`, the Ki at Matrilysin is 36 µM; at Collagenase 3 it was 0.01 µM; in [1], 0.042 µM; on Stromelysin-1, over 100 µM; in series [2], 0.067 µM; in series [3] it was 0.01 µM.
Take `CNC(=O)[C@H](Cc1ccccc1)NC(=O)[C@@H](CC(C)C)S[C@H]1CN(C(=O)CN2C(=O)c3ccccc3C2=O)C[C@H]1S` (mixture of isomers): the Ki turned out to be 0.05 µM at Matrilysin; 0.0049 µM in [1]; 0.3 µM on Stromelysin-1; 0.017 µM in [2]; 0.07 µM in series [3]; 0.11 µM on Interstitial collagenase.
`O=C(N[C@H]1CCC[C@@H]1S)c1ccc(Oc2ccccc2)cc1` (racemic): the Ki on Matrilysin is 5.7 µM; at Collagenase 3, 28 µM; in [1], 4.3 µM; at Stromelysin-1, over 200 µM; in series [2], 5.7 µM; in [3], over 25 µM. For the same molecule, the Ki at Interstitial collagenase is over 200 µM.
`O=S(=O)(N[C@H]1CNC[C@@H]1S)c1ccc(Oc2ccccc2)cc1` (racemic): the values for the Ki on Matrilysin and at Interstitial collagenase were over 25 µM and 25 µM, respectively.
As to `O=S(=O)(N[C@@H]1CCC[C@@H]1S)c1ccc(Oc2ccccc2)cc1`, the Ki was over 200 µM on Matrilysin; over 100 µM on Collagenase 3; over 1.6 µM in series [1]; over 200 µM on Stromelysin-1; 25 µM in series [2]; 25 µM in [3]. On Interstitial collagenase, the Ki was over 200 µM.
Consider `CNC(=O)[C@H](Cc1ccccc1)NC(=O)[C@@H](CC(C)C)S[C@H]1CNC[C@H]1S` (mixture of isomers), for which the Ki was determined as 0.23 µM at Matrilysin; 0.0053 µM in [1]; 4.1 µM at Stromelysin-1; 0.2 µM in series [2]; 0.31 µM in series [3]; 0.26 µM on Interstitial collagenase.
Consider `O=S(=O)(N[C@H]1CCC[C@@H]1S)c1ccc(Oc2ccccc2)cc1` (racemic), for which the inhibition result in [5] is “Active”.
Take `O=S(=O)(N[C@@H]1CNC[C@H]1S)c1ccc(Oc2ccccc2)cc1`: the Ki at Matrilysin came to 4.1 µM; on Interstitial collagenase, 6.3 µM.
As for `O=S(=O)(N[C@H]1CCC[C@H]1S)c1ccc(Oc2ccccc2)cc1`, the Ki at Matrilysin was over 100 µM; at Collagenase 3 it was 0.16 µM; in series [1] it was 0.28 µM; in [2], 0.43 µM; in [3], 0.068 µM.
As for `NC(=O)N1C[C@H](NS(=O)(=O)c2ccc(Oc3ccccc3)cc2)[C@@H](S)C1` (racemic), on Matrilysin, the Ki was over 25 µM. Further, the Stability result in series [4] was “Stable”. Besides, the Activity entry in series [6] is given as “<= 20%”.
As for `CNC(=O)[C@H](Cc1ccccc1)NC(=O)[C@@H](CC(C)C)S[C@H]1CN(C(=O)CCCCCN2C(=O)c3ccccc3C2=O)C[C@H]1S` (mixture of isomers), the Ki at Matrilysin was determined as 0.011 µM; in series [1] it was 0.00098 µM; on Stromelysin-1 it was 0.0019 µM; in series [2], 0.0017 µM; in series [3] it was 0.007 µM; on Interstitial collagenase it was 0.052 µM.
As to `O=S(=O)(N[C@H]1CNC[C@@H]1S)c1ccc(Oc2ccccc2)cc1`, the Ki on Matrilysin is over 200 µM; on Interstitial collagenase it was 50 µM.
Consider `CNC(=O)[C@H](Cc1ccccc1)NC(=O)[C@@H](CC(C)C)S[C@H]1CN(C(=O)CCCN2C(=O)c3ccccc3C2=O)C[C@H]1S` (mixture of isomers), for which the Ki on Matrilysin came out at 0.012 µM; in [1], 0.0039 µM; on Stromelysin-1, 0.031 µM; in series [2], 0.0085 µM; in series [3] it was 0.006 µM; at Interstitial collagenase, 0.075 µM.
On to `CN([C@H]1CN(C(N)=O)C[C@@H]1S)S(=O)(=O)c1ccc(Oc2ccccc2)cc1` (racemic), for which the results for the Ki (on Matrilysin; in series [1]) were over 25 µM and 0.0011 µM, respectively.
In the case of `O=S(=O)(N[C@H]1CCC[C@@H]1S)c1ccc(Oc2ccccc2)cc1`, the Ki was over 100 µM at Matrilysin; 0.017 µM on Collagenase 3; 0.038 µM in series [1]; over 200 µM on Stromelysin-1; 0.0046 µM in series [2]; 0.031 µM in [3]. Also, the Ki at Interstitial collagenase worked out at 2.1 µM.
Turning to `O=C(NCCN1C(=O)c2ccccc2C1=O)N1C[C@H](NS(=O)(=O)c2ccc(Oc3ccccc3)cc2)[C@@H](S)C1` (racemic), on Matrilysin, the Ki is over 12 µM. Moreover, in series [6], the Activity entry is on record as “<= 20%”.
Take `O=S(=O)(N[C@H]1CCC[C@@H]1S)c1ccccc1` (racemic): the Ki is over 50 µM at Matrilysin; 3.4 µM on Collagenase 3; 9.6 µM in [1]; over 200 µM on Stromelysin-1; 7.2 µM in series [2]; 3 µM in [3]. The Ki on Interstitial collagenase was over 20 µM.
On to `CNC(=O)[C@H](Cc1ccccc1)NC(=O)[C@@H](CC(C)C)S[C@H]1CN(C(C)=O)C[C@H]1S` (mixture of isomers), for which the Ki at Matrilysin turned out to be 0.091 µM; in series [1], 0.0057 µM; on Stromelysin-1, 0.99 µM; in series [2] it was 0.014 µM; in series [3] it was 0.0062 µM; at Interstitial collagenase, 0.099 µM.
As for `CC(=O)NCCCCCC(=O)N1C[C@H](NS(=O)(=O)c2ccc(Oc3ccccc3)cc2)[C@@H](S)C1` (racemic), the Stability entry in series [4] is on record as “Stable”. The Activity entry in series [6] is given as “<= 20%”. For the same molecule, the Ki at Interstitial collagenase is over 6 µM.
For the molecule `O=S(=O)(N[C@H]1CCC[C@@H]1O)c1ccc(Oc2ccccc2)cc1` (racemic), the Ki at Matrilysin is over 200 µM; at Collagenase 3, 100 µM; in [1], 200 µM; at Stromelysin-1, over 200 µM; in [2] it was 50 µM; in series [3] it was over 200 µM. Besides, the Ki on Interstitial collagenase is over 200 µM.
